Calls of active or inactive are those of the source. The rule behind the calls is not given here. Bounds are passed on as bounds.

The source of these data is ChEMBL document CHEMBL4028856, “Discovery of Small Molecules Targeting the Synergy of Cardiac Transcription Factors GATA4 and NKX2-5” (J Med Chem, 2017).

For one data set, the target named is GATA4/NKX2-5 (Mus musculus, UniProt P42582+Q08369). As to the kind of experiment: Inhibition of mouse GATA4/NKX2-5 transcriptional synergy expressed in African green monkey COS-1 cells measured after 30 hrs by dual luciferase reporter gene assay. The data set is classed as cell-based. The procedure, abridged: (§1)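 COS-1 cells co-transfected (Fugene 6, DNA:reagent 1:3) with p3xNKE-luc, Renilla pRL-TKd238 control, and pMT2-GATA4, pMT2-NKX2-5, both, or empty pMT2; DNA balanced with pMT2. Compounds added 6 h post-transfection in 0.1% DMSO, medium renewed at 24 h, lysis at 30 h. Dual-luciferase read-out, firefly/Renilla normalized to vehicle; duplicate wells.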

In data set [1] the target is Transcription factor GATA-4 (Mus musculus) (UniProt Q08369). The data set is described as follows: Inhibition of binding of mouse GATA4 to [32P]-double stranded oligonucleotide expressed in African green monkey COS-1 cells at 50 uM preincubated for 10 mins followed by [32P]-double stranded oligonucleotide addition measured after 20 mins by EMSA method. In kind it is cell-based. The method in brief:
(§2)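 Nuclear extracts from COS-1 cells transfected with pMT2-GATA4 or pMT2-NKX2-5 (harvested 48 h) preincubated 10 min with 50 μM compound, then 20 min with 32P-labeled GATA4- or NKX2-5-site probe; native 5% PAGE, phosphorimager quantitation; antibody supershift controls; mean ± SD, n = 3–5.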

Data set [2] deals with Homeobox protein Nkx-2.5 (Mus musculus) (UniProt P42582). As to the kind of experiment: Inhibition of binding of mouse NKX2-5 to [32P]-double stranded oligonucleotide expressed in African green monkey COS-1 cells at 50 uM preincubated for 10 mins followed by [32P]-double stranded oligonucleotide addition measured after 20 mins by EMSA method. In kind it is cell-based. The procedure, abridged:
as §2

The target in data set [3] is Transcription factor GATA-4 (Rattus norvegicus) (UniProt P46152). The data set is described as follows: Inhibition of binding of GATA4 to [32P]-double stranded oligonucleotide in neonatal rat ventricular cardiomyocytes at 50 uM measured after 24 hrs by EMSA method. The method in brief: (§3)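 Neonatal rat cardiomyocytes treated 24 h with 50 μM; nuclear extracts incubated 20 min with [α-32P]dCTP Klenow-labeled GATA4- or NKX2-5-site oligonucleotide in HEPES/NaCl/KCl/MgCl2 buffer with poly(dI-dC); 5% native PAGE, phosphorimager; supershift with anti-GATA4/NKX2-5; relative to vehicle, mean ± SD, n = 3–5.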

The target of data set [4] is Homeobox protein Nkx-2.5 (Rattus norvegicus) (UniProt O35767). As to the kind of experiment: Inhibition of binding of NKX2-5 to [32P]-double stranded oligonucleotide in neonatal rat ventricular cardiomyocytes at 50 uM measured after 24 hrs by EMSA method. The method in brief: as §3
The nature of data set [5]: Induction of necrosis in endothelin-1 induced neonatal rat ventricular cardiomyocytes assessed as release of adenylate kinase at 50 uM measured after 24 hrs by bioluminescence assay. The data set is classed as cell-based. The following applies: cardiac muscle cell. The method in brief:
(§4)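 Neonatal rat cardiomyocytes treated 24 h at 50 μM; adenylate kinase released into medium measured by ToxiLight bioluminescence on a luminometer; relative to vehicle, mean ± SD, n = 3.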

Data set [6] can be described thus: Induction of apoptosis in endothelin-1 induced neonatal rat ventricular cardiomyocytes at 50 uM measured after 24 hrs by TUNEL assay. The data set is classed as cell-based. The following applies: cardiac muscle cell. The procedure, abridged: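 Neonatal rat cardiomyocytes on 8-well chamber slides treated 24 h at 50 μM; apoptotic cells detected by TUNEL with peroxidase in situ kit.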

The target in data set [7] is Fibroblast growth factor receptor 3 (Homo sapiens) (UniProt P22607). The data set is described as follows: Inhibiton of human FGFR3 at 30 uM. The method in brief: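 48-kinase profiling panel; compounds tested at 30 μM in duplicate.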
A short description of data set [8]: Induction of aggregation of compounds at 100 uM by nephalometric method.
Data set [9] concerns the target T1, GATA4/NKX2-5 (Mus musculus) (UniProt Q08369+P42582). As to the kind of experiment: Inhibition of mouse GATA4/NKX2-5 transcriptional synergy expressed in African green monkey COS-1 cells at 50 uM measured after 30 hrs by dual luciferase reporter gene assay. The data set is classed as cell-based. The procedure, abridged:
as §1

Data set [10] can be described thus: Induction of aggregation of compound at 3 to 30 uM by nephalometric method.
The target of data set [11] is Transcription factor GATA-4 (Mus musculus) (UniProt Q08369). As to the kind of experiment: Inhibition of mouse GATA4-driven transactivation of luciferase reporter construct containing BNP minimal promoter with tandem GATA-site on -90 bp expressed in African green monkey COS-1 cells after 30 hrs by luminometer. In kind it is cell-based. The method in brief: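 COS-1 cells co-transfected with firefly luciferase driven by BNP minimal or −90 bp BNP promoter, Renilla pRL-TKd238, and pMT2-GATA4 or empty pMT2. Compounds added 6 h post-transfection in 0.1% DMSO, refreshed with medium at 24 h; lysis at 30 h; dual-luciferase, firefly/Renilla normalized to vehicle; triplicate wells.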

For data set [12], the target named is T2, GATA4/NKX2-5 (Rattus norvegicus) (UniProt P46152+O35767). As to the kind of experiment: Activation of GATA4/NKX2-5 interaction in neonatal rat ventricular cardiomyocytes assessed as increase in basal mRNA level of ANP at 100 uM after 24 hrs by real-time PCR analysis relative to control. The method in brief:
(§5)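 Neonatal rat ventricular myocytes (2–4-day-old Sprague-Dawley or Wistar), preplated, seeded on 6-well plates, moved to complete serum-free medium next day and cultured 24 h. Compounds (10–100 μM) added 1 h before 100 nM endothelin-1 or none; ANP and BNP mRNA quantified by RT-PCR at 24 h, normalized to 18S RNA, relative to vehicle; mean ± SD, n = 3–6.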

Data set [13] addresses T2, GATA4/NKX2-5 (Rattus norvegicus). The data set is described as follows: Activation of GATA4/NKX2-5 interaction in neonatal rat ventricular cardiomyocytes assessed as increase in basal mRNA level of BNP at 100 uM after 24 hrs by real-time PCR analysis relative to control. The procedure, abridged: as §5
Data set [14] is described as follows: Induction of necrosis in neonatal rat ventricular cardiomyocytes assessed as release of adenylate kinase at 50 uM measured after 24 hrs by bioluminescence assay. The data set is classed as cell-based. The following applies: cardiac muscle cell. The method in brief: as §4
Data set [15] deals with T1, GATA4/NKX2-5 (Mus musculus). The following applies: 10 uM.
Data set [16] has the same target. The data set is described as follows: Activation of mouse GATA4/NKX2-5 transcriptional synergy expressed in African green monkey COS-1 cells measured after 30 hrs by dual luciferase reporter gene assay. In kind it is cell-based. The procedure, abridged: as §1
Data set [17] shares this target. The data set is described as follows: Activation of mouse GATA4/NKX2-5 transcriptional synergy expressed in African green monkey COS-1 cells at 10 uM measured after 30 hrs by dual luciferase reporter gene assay. In kind it is cell-based. The method in brief:
as §1

A short description of data set [18]: Induction of aggregation of compound at 30 uM by nephalometric method.
Data set [19] deals with T2, GATA4/NKX2-5 (Rattus norvegicus). As to the kind of experiment: Activation of GATA4/NKX2-5 interaction in neonatal rat ventricular cardiomyocytes assessed as increase in basal mRNA level of ANP at 20 uM after 24 hrs by real-time PCR analysis relative to control. The procedure, abridged:
as §5

Data set [20] shares this target. As to the kind of experiment: Activation of GATA4/NKX2-5 interaction in neonatal rat ventricular cardiomyocytes assessed as increase in basal mRNA level of BNP at 20 uM after 24 hrs by real-time PCR analysis relative to control. The method in brief: as §5
The target is the same in data set [21]. As to the kind of experiment: Activation of GATA4/NKX2-5 interaction in neonatal rat ventricular cardiomyocytes assessed as increase in endothelin-1 induced mRNA level of BNP at 20 uM preincubated for 1 hr followed by endothelin-1 addition measured after 23 hrs by real-time PCR analysis relative to control. The procedure, abridged:
as §5

A short description of data set [22]: Drug level in mouse embryonic stem cells treated with N-[4-(Diethylamino)phenyl]-5-methyl-3-phenylisoxazole-4-carboxamide at 3 to 5 uM measured after 10 days by HPLC/MS method. In kind it is ADME, cell-based. The following applies: embryonic stem cell, 240 h. The procedure, abridged:
(§6)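 Mouse embryonic stem cells exposed 5 and 10 days to 3 or 5 μM, with DMSO and EB differentiation medium blanks. Medium extracted with chloroform; cells pelleted, saline-washed twice, sonicated in chloroform. UPLC-ESI(+)-QTOF/MS, BEH C18, 0.1% formic acid water/acetonitrile gradient 7–80% B over 5 min, 0.6 mL/min, 40 °C.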

Data set [23] is described as follows: Drug level in embryoid body differentiation medium treated with N-[4-(Diethylamino)phenyl]-5-methyl-3-phenylisoxazole-4-carboxamide at 3 to 5 uM measured after 10 days by HPLC/MS method. The method in brief:
as §6

Chain of GATA4/NKX2-5 (Q08369 whole entry): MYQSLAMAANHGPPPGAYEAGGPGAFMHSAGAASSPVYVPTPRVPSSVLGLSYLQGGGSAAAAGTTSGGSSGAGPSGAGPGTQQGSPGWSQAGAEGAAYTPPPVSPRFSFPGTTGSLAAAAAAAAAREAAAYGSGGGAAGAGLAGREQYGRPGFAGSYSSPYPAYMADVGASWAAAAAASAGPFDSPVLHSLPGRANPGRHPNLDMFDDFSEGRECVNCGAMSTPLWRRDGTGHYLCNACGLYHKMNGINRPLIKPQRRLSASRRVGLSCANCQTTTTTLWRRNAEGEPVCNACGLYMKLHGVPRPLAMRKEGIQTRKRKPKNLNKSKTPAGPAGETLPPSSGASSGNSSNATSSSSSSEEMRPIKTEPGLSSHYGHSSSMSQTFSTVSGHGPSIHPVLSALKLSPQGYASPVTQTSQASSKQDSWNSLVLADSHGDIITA
Chain of GATA4/NKX2-5 (P42582 whole entry): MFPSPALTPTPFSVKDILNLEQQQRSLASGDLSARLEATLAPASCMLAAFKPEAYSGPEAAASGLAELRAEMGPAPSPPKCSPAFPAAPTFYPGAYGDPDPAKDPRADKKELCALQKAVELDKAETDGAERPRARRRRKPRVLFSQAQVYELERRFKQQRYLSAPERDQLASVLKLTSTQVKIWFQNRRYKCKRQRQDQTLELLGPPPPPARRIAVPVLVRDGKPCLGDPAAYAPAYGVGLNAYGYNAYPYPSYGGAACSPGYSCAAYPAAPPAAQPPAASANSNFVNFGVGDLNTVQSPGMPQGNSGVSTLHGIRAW
Chain of Transcription factor GATA-4 (Mus musculus) (Q08369 whole entry): as the sequence (Q08369 whole entry) above
Chain of Homeobox protein Nkx-2.5 (Mus musculus) (P42582 whole entry): as the sequence (P42582 whole entry) above
Chain of Fibroblast growth factor receptor 3 (Homo sapiens) (P22607 23-806 limits assumed): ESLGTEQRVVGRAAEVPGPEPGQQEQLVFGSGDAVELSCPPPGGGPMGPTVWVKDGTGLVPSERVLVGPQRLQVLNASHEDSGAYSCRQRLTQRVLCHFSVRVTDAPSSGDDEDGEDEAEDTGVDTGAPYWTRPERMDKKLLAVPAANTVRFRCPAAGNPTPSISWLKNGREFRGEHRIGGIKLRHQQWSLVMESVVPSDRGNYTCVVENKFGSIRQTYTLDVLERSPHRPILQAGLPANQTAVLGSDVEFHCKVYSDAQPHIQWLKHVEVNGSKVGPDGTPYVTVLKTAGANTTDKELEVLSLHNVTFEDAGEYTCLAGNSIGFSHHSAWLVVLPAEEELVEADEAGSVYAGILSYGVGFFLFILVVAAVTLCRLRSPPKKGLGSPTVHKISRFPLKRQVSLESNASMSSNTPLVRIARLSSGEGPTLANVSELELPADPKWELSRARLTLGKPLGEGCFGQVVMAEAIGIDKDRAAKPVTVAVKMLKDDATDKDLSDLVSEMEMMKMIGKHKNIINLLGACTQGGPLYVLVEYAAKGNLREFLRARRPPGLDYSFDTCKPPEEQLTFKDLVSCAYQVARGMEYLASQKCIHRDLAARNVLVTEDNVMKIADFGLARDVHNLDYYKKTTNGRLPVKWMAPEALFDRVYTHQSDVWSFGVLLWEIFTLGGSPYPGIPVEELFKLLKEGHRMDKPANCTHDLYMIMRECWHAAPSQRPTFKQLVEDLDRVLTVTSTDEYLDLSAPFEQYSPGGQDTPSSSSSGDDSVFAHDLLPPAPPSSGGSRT
Chain of Transcription factor GATA-4 (Rattus norvegicus) (P46152 whole entry): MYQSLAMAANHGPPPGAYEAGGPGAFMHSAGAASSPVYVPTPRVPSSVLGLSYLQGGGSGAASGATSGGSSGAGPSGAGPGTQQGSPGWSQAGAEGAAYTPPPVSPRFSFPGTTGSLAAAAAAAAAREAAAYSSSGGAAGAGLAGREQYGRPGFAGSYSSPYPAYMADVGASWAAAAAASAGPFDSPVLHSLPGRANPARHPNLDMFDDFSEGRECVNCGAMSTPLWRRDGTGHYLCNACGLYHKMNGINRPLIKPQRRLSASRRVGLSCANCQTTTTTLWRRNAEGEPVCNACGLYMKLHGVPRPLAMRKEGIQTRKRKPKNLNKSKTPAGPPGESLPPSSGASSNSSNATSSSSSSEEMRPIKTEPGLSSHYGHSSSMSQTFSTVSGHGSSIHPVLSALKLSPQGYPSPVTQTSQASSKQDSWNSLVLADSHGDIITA
Chain of Homeobox protein Nkx-2.5 (Rattus norvegicus) (O35767 whole entry): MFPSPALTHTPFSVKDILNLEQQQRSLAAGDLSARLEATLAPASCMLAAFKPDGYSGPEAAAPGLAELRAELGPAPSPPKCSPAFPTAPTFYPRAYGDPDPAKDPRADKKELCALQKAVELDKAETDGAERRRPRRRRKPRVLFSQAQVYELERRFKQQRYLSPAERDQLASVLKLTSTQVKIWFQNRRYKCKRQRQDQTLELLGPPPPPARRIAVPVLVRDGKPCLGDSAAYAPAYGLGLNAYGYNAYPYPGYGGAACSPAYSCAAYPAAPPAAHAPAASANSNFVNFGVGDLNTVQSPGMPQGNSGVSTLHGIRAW

As for `CCCOc1ccc(/C=N/n2c(S)nnc2-c2ccncc2)cc1`, the IC50 on GATA4/NKX2-5 stood at 10 µM. Besides, the inhibition entry in data set [1] is “inactive”. Moreover, the inhibition result in [2], in data set [9] and in data set [11] was “Active” throughout. The inhibition in data set [3] was 37%; in data set [4], 29%; in data set [7], 55%. In addition, the Activity entry in data set [5], in data set [6] and in data set [14] was “Non-Toxic” throughout. For the same compound, the outcome in [8] was Active. Besides, the result in [10] was inactive. Further, the fold change (FC) came out at 8.6 in [12] and 4.9 in data set [13].
With `CC(C)COC(=O)c1ccc(NC(=O)c2ccncc2)cc1`, the half-maximal inhibitory concentration (IC50) at GATA4/NKX2-5 was determined as 5 µM. The inhibition entry in [1] and in [15] was “Active” each time. For the same compound, the inhibition entry in data set [2] is “inactive”.
On to `Cc1onc(-c2ccccc2)c1C(=O)N(C1=NC(C)CS1)c1ccc(Cl)cc1` (configuration not stated), for which the Ka in [16] came to 7 µM. Further, the Activity result in data set [5], in [6] and in data set [14] was “Non-Toxic” in each case. The outcome in [17], in [8] and in data set [18] was Active. Also, the fold change (FC) in [19] is 4.6; in [20], 6.4; in [21], 2.1.
Consider `CCNc1ccc(NC(=O)c2c(-c3ccccc3)noc2C)cc1`, for which the 50% inhibitory concentration (IC50) at GATA4/NKX2-5 was more than 50 µM. Besides, the results for the Drug metabolism result in [22] and in [23] were “Metabolite_Detected” and “Metabolite detected”, respectively.
